Experimental data: ChEMBL document CHEMBL2034936, “Discovery and extensive in vitro evaluations of NK-HDAC-1: a chiral histone deacetylase inhibitor as a promising lead” (J Med Chem, 2012)
Active and inactive are the calls of the source. The rule behind the calls is not given here.

Tests used:
CCRF-CEM = test: Growth inhibition of human CCRF-CEM cells after 72 hrs by MTS assay; format: functional
HL-60(TB) = test: cells; format: functional; settings: Homo sapiens, HL-60, 72 h
K562 [1] = test: cells; format: functional; settings: Homo sapiens, K562, 72 h
MOLT-4 = test: Growth inhibition of human MOLT4 cells after 72 hrs by MTS assay; format: functional; settings: MOLT-4, 72 h
SR = test: Growth inhibition of human SR cells after 72 hrs by MTS assay; format: functional
A549 [2] = test: cells; format: functional; settings: Homo sapiens, A549, 72 h
EKVX = test: cells; format: functional; settings: Homo sapiens, 72 h
HOP-92 = test: cells; format: functional; settings: Homo sapiens, HOP-92, 72 h
NCI-H226 = test: cells; format: functional; settings: Homo sapiens, NCI-H226, 72 h
NCI-H23 = test: cells; format: functional; settings: Homo sapiens, NCI-H23, 72 h
NCI-H322M = test: Growth inhibition of human NCI-H322M cells after 72 hrs by MTS assay; format: functional
NCI-H460 = test: Growth inhibition of human NCI-H460 cells after 72 hrs by MTS assay; format: functional; settings: NCI-H460, 72 h
NCI-H522 = test: cells; format: functional; settings: Homo sapiens, NCI-H522, 72 h
COLO 205 [3] = test: Growth inhibition of human COLO205 cells after 72 hrs by MTS assay; format: functional; settings: COLO 205, 72 h
HCT-116 = test: Growth inhibition of human HCT116 cells after 72 hrs by MTS assay; format: functional; settings: HCT-116, 72 h
HCT-15 = test: cells; format: functional; settings: Homo sapiens, HCT-15, 72 h
HT-29 = test: Growth inhibition of human HT-29 cells after 72 hrs by MTS assay; format: functional; settings: HT-29, 72 h
KM12 = test: cells; format: functional; settings: Homo sapiens, KM12, 72 h
SW-620 [4] = test: cells; format: functional; settings: Homo sapiens, SW-620, 72 h
IGROV-1 = test: cells; format: functional; settings: Homo sapiens, IGROV-1, 72 h
OVCAR-3 [5] = test: cells; format: functional; settings: Homo sapiens, OVCAR-3, 72 h
OVCAR-4 = test: cells; format: functional; settings: Homo sapiens, OVCAR-4, 72 h
OVCAR-5 = test: Growth inhibition of human OVCAR5 cells after 72 hrs by MTS assay; format: functional; settings: OVCAR-5, 72 h
OVCAR-8 = test: cells; format: functional; settings: Homo sapiens, OVCAR-8, 72 h
cells [6] = format: functional; settings: Homo sapiens, NCI/ADR-RES, 72 h
SK-OV-3 = test: cells; format: functional; settings: Homo sapiens, SK-OV-3, 72 h
PC-3 [7] = test: cells; format: functional; settings: Homo sapiens, PC-3, 72 h
DU-145 = test: cells; format: functional; settings: Homo sapiens, DU-145, 72 h
SF-268 = test: cells; format: functional; settings: Homo sapiens, SF-268, 72 h
SF-295 = test: cells; format: functional; settings: Homo sapiens, SF-295, 72 h
SF-539 = test: cells; format: functional; settings: Homo sapiens, SF-539, 72 h
SNB-19 = test: cells; format: functional; settings: Homo sapiens, SNB-19, 72 h
SNB-75 = test: Growth inhibition of human SNB75 cells after 72 hrs by MTS assay; format: functional; settings: SNB-75, 72 h
U-251 = test: cells; format: functional; settings: Homo sapiens, U-251, 72 h
LOX IMVI = test: cells; format: functional; settings: Homo sapiens, 72 h
Malme-3M = test: cells; format: functional; settings: Homo sapiens, 72 h
M14 = test: cells; format: functional; settings: Homo sapiens, M14, 72 h
MDA-MB-435 = test: cells; format: functional; settings: Homo sapiens, MDA-MB-435, 72 h
SK-MEL-2 = test: cells; format: functional; settings: Homo sapiens, SK-MEL-2, 72 h
SK-MEL-28 = test: cells; format: functional; settings: Homo sapiens, SK-MEL-28, 72 h
SK-MEL-5 = test: cells; format: functional; settings: Homo sapiens, SK-MEL-5, 72 h
UACC-257 = test: cells; format: functional; settings: Homo sapiens, UACC-257, 72 h
UACC-62 = test: Growth inhibition of human UACC62 cells after 72 hrs by MTS assay; format: functional; settings: UACC-62, 72 h
786-0 = test: cells; format: functional; settings: Homo sapiens, 786-0, 72 h
A498 = test: cells; format: functional; settings: Homo sapiens, A498, 72 h
ACHN = test: cells; format: functional; settings: Homo sapiens, 72 h
RXF 393 = test: cells; format: functional; settings: Homo sapiens, RXF 393, 72 h
SN12C = test: cells; format: functional; settings: Homo sapiens, 72 h
TK-10 = test: cells; format: functional; settings: Homo sapiens, TK-10, 72 h
UO-31 = test: cells; format: functional; settings: Homo sapiens, UO-31, 72 h
MDA-MB-468 = test: cells; format: functional; settings: Homo sapiens, MDA-MB-468, 72 h
cells [8] = format: functional; settings: Homo sapiens, Hs-578T, 72 h
BT-549 = test: cells; format: functional; settings: Homo sapiens, BT-549, 72 h
T47D = test: cells; format: functional; settings: Homo sapiens, 72 h
Histone deacetylase = test: Inhibition of HDAC in human HeLa cell nuclear extracts using Ac-Arg-Gly-Lys(Ac)-AMC substrate by fluorimetry; format: protein assay
MDA-MB-231 [9] = test: cells; format: functional; settings: Homo sapiens, MDA-MB-231, 72 h
MCF7 = test: cells; format: functional; settings: Homo sapiens, MCF7, 48 h
HepG2 = test: cells; format: functional; settings: Homo sapiens, HepG2, 72 h
MDA-MB-231 [10] = test: cells; format: functional; settings: Homo sapiens, MDA-MB-231, 72 h; remark: listed apart in the source
A549 [11] = test: cells; format: functional; settings: Homo sapiens, A549, 72 h; remark: listed apart in the source
K562 [12] = test: cells; format: functional; settings: Homo sapiens, K562, 72 h; remark: listed apart in the source
SW-620 [13] = test: cells; format: functional; settings: Homo sapiens, SW-620, 72 h; remark: listed apart in the source
COLO 205 [14] = test: cells; format: functional; settings: Homo sapiens, COLO 205, 72 h
OVCAR-3 [15] = test: cells; format: functional; settings: Homo sapiens, OVCAR-3, 72 h; remark: listed apart in the source
PC-3 [16] = test: cells; format: functional; settings: Homo sapiens, PC-3, 72 h; remark: listed apart in the source
[17] = biological target: Histone deacetylase (Homo sapiens) (UniProt Q13547+O15379+Q9UBN7+Q92769+Q9UQL6+Q8WUI4+Q9BY41+Q96DB2+P56524+Q9UKV0+Q969S8); test: Inhibition of HDAC in human MDA-MB-231 cells assessed as stimulation of histone H3 acetylation at 5 uM incubated for 24 hrs by Western blot; format: cell-based
In short: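 MDA-MB-231 cells in 35-mm dishes, dosed 24 h at graded concentrations, then trypsinized and PBS-washed. Lysed in RIPA (50 mM Tris-HCl pH 7.5, protease and phosphatase inhibitors) for 30 min at 4 °C, then cleared at 12,000g. Lysate, 60 μg protein by BCA, run on SDS-PAGE and PVDF. Blotted with anti-acetyl-histone H3 and HRP anti-rabbit, read by ECL.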

CC(C)[C@H](c1nc2ccccc2o1)n1cc(/C=C/C(=O)NO)nn1
GI50 (CCRF-CEM): 350 nM
GI50 (HL-60(TB)): 280 nM
GI50 (K562 [1]): 280 nM
GI50 (MOLT-4): 300 nM
GI50 (SR): 350 nM
GI50 (A549 [2]): 300 nM
GI50 (EKVX): 680 nM
GI50 (HOP-92): 70 nM
GI50 (NCI-H226): 1300 nM
GI50 (NCI-H23): 350 nM
GI50 (NCI-H322M): 250 nM
GI50 (NCI-H460): 390 nM
GI50 (NCI-H522): 130 nM
GI50 (COLO 205 [3]): 250 nM
GI50 (HCT-116): 180 nM
GI50 (HCT-15): 960 nM
GI50 (HT-29): 220 nM
GI50 (KM12): 410 nM
GI50 (SW-620 [4]): 290 nM
GI50 (IGROV-1): 190 nM
GI50 (OVCAR-3 [5]): 470 nM
GI50 (OVCAR-4): 2800 nM
GI50 (OVCAR-5): 400 nM
GI50 (OVCAR-8): 240 nM
GI50 (cells [6]): 95 nM
GI50 (SK-OV-3): 260 nM
GI50 (PC-3 [7]): 280 nM
GI50 (DU-145): 350 nM
GI50 (SF-268): 630 nM
GI50 (SF-295): 310 nM
GI50 (SF-539): 750 nM
GI50 (SNB-19): 850 nM
GI50 (SNB-75): 410 nM
GI50 (U-251): 340 nM
GI50 (LOX IMVI): 160 nM
GI50 (Malme-3M): 63 nM
GI50 (M14): 410 nM
GI50 (MDA-MB-435): 240 nM
GI50 (SK-MEL-2): 350 nM
GI50 (SK-MEL-28): 520 nM
GI50 (SK-MEL-5): 250 nM
GI50 (UACC-257): 230 nM
GI50 (UACC-62): 400 nM
GI50 (786-0): 340 nM
GI50 (A498): 260 nM
GI50 (ACHN): 470 nM
GI50 (RXF 393): 350 nM
GI50 (SN12C): 790 nM
GI50 (TK-10): 160 nM
GI50 (UO-31): 230 nM
GI50 (MDA-MB-468): 250 nM
GI50 (cells [8]): 1300 nM
GI50 (BT-549): 280 nM
GI50 (T47D): 500 nM
IC50 (Histone deacetylase): 31 nM
GI50 (MDA-MB-231 [9]): 910 nM
GI50 (MCF7): 450 nM

NC(=O)CCC(c1nc2ccccc2o1)n1cc(/C=C/C(=O)NO)nn1 (racemic)
GI50 (HepG2): 14000 nM
GI50 (MDA-MB-231 [10]): 9500 nM
IC50 (Histone deacetylase): 49 nM
GI50 (A549 [11]): 21800 nM

O=C(/C=C/c1cn(Cc2nc3ccccc3s2)nn1)NO
GI50 (HepG2): 8800 nM
GI50 (K562 [12]): 2600 nM
GI50 (SW-620 [13]): 1500 nM
GI50 (COLO 205 [14]): 1500 nM
GI50 (OVCAR-3 [15]): 3600 nM
GI50 (PC-3 [16]): 2900 nM
histone H3 acetylation activity (active/not active) [17]: inactive
IC50 (Histone deacetylase): 41 nM
GI50 (A549 [11]): 2100 nM

CC(C)C(c1nc2ccccc2o1)n1cc(/C=C/C(=O)NO)nn1 (racemic)
GI50 (HepG2): 1000 nM
GI50 (MDA-MB-231 [10]): 170 nM
histone H3 acetylation activity (active/not active) [17]: Active
IC50 (Histone deacetylase): 23 nM
GI50 (A549 [11]): 400 nM

CC(c1nc2ccccc2o1)n1cc(/C=C/C(=O)NO)nn1 (racemic)
GI50 (HepG2): 2900 nM
GI50 (MDA-MB-231 [10]): 1200 nM
IC50 (Histone deacetylase): 86 nM
GI50 (A549 [11]): 2400 nM

CCC(C)C(c1nc2ccccc2o1)n1cc(/C=C/C(=O)NO)nn1 (racemic)
GI50 (HepG2): 1700 nM
GI50 (MDA-MB-231 [10]): 190 nM
IC50 (Histone deacetylase): 4 nM
GI50 (A549 [11]): 520 nM

O=C(/C=C/c1cn(Cc2nc3ccccc3o2)nn1)NO
GI50 (HepG2): 6100 nM
GI50 (K562 [12]): 720 nM
GI50 (SW-620 [13]): 1200 nM
GI50 (COLO 205 [14]): 1100 nM
GI50 (OVCAR-3 [15]): 1900 nM
GI50 (PC-3 [16]): 1600 nM
GI50 (MDA-MB-231 [10]): 1400 nM
histone H3 acetylation activity (active/not active) [17]: Active
IC50 (Histone deacetylase): 105 nM
GI50 (A549 [11]): 4700 nM
